Published values of several laboratories.
Protocols differ between the studies behind these lines.
TEC phosphorylated: Tyrosine-protein kinase Tec, phosphorylated (TEC, Homo sapiens, UniProt P42680)
TEC: Tyrosine-protein kinase Tec (TEC, Homo sapiens, UniProt P42680)

| SMILES | target | effect on | mode | technique | tested at | measurement | result |
| --- | --- | --- | --- | --- | --- | --- | --- |
| CCN(CC)c1ccc(C2=NNC(=O)CC2C)cc1[N+](=O)[O-] (centres unmarked) | TEC phosphorylated | enzyme activity | inhibitor | – | 10 µM | remaining activity | 64% |
| c1nc2c(Nc3ccc4c(c3)OCCO4)nc(Nc3ccc4c(c3)OCCO4)nc2[nH]1 | TEC | enzyme activity | inhibitor | – | 10 µM | activity vs control | 2.5% |
| CN([C@@H]1CCc2c(CC(=O)O)c3ccccc3n2C1)S(=O)(=O)c1ccc(F)cc1 | TEC | cell-free assay | – | competition with immobilised ligand | 1 µM | remaining binding | 100% |
| Nc1ncnc2occ(-c3ccc(NC(=O)Nc4cc(C(F)(F)F)ccc4F)cc3)c12 | TEC | cell-free assay | inhibitor | – | 20 µM | remaining signal | 53% |
| CC(=O)N1CCC(c2ccc(C(=O)NC3=NCCN3)cc2C(F)(F)F)CC1 | TEC | binding | – | competition with immobilised ligand | 1 µM | remaining binding | 100% |
| O=C1Nc2ccc(Cl)cc2C1=Cc1cc(Cl)c(O)c(Cl)c1 | TEC | cell-free assay | – | – | 0.5 µM | remaining signal | 109% |
| CCCOc1ccc([C@@H]2[C@@H](C(=O)O)[C@H](c3ccc4c(c3)OCO4)CN2CC(=O)Nc2c(CC)cccc2CC)cc1 | TEC | binding | – | competition with immobilised ligand | 1 µM | remaining binding | 96% |
| Cc1cc(NC(=O)c2cccc3cc(-c4cccc5[nH]nc(N)c45)ccc23)ccc1F | TEC phosphorylated | enzyme activity | inhibitor | – | 0.1 µM | activity vs control | 90% |
| Cc1cnc(NC2CCOCC2)nc1-n1cnc(C(=O)NC(CN)c2cc(F)cc(Cl)c2)c1 (centres unmarked) | TEC phosphorylated | enzyme activity | inhibitor | radiometric | 1 µM | remaining activity | 102% |
| CC(C)(C)c1nc2c(s1)c1nc(N)ncc1c1ccc(NS(=O)(=O)c3c(F)cccc3F)c(F)c12 | TEC | enzyme activity | inhibitor | radiometric | 1 µM | remaining activity | 87% |
| Cc1sc(C(=O)NC2COC2)cc1-n1cc(NC(=O)Nc2c(F)cccc2Cl)cn1 | TEC | enzyme activity | inhibitor | – | 10 µM | remaining activity | 91.1% |
| CNC(=O)c1cc(Oc2ccc(NC(=O)Nc3ccc(Cl)c(C(F)(F)F)c3)cc2)ccn1 | TEC | cell-free assay | – | – | 0.5 µM | remaining signal | 101% |
| O=C(O)c1cc(-c2ccc(C3CCNCC3)cc2)c2ccc(-c3ccc(C(F)(F)F)cc3)cc2c1 | TEC | cell-free assay | – | competition with immobilised ligand | 1 µM | remaining binding | 100% |
| CCCOc1ccc(OC)c(F)c1C(=O)c1ccc(C(=O)N[C@@H]2CNC[C@H]2NC(=O)c2ccc3[nH]ncc3c2)cc1 | TEC phosphorylated | enzyme activity | inhibitor | – | 10 µM | remaining activity | 50% |
| O=C(Nc1cnn(-c2csc(C(=O)NC3COC3)c2)c1)Nc1ccccc1Cl | TEC | enzyme activity | inhibitor | – | 5 µM | remaining activity | 97.2% |
| Cc1ccc(NC(=O)c2ccc(C)c(C(F)(F)F)c2)cc1C#Cc1nn(C2CCC(O)CC2)c2ncnc(N)c12 (centres unmarked) | TEC phosphorylated | enzyme activity | inhibitor | – | 10 µM | remaining activity | 24% |
| O=C(O)[C@@H]1[C@@H](Cn2nnc3ccccc3c2=O)CC[C@H]1C(=O)c1ccc(OCCC2CCOCC2)cc1 | TEC | binding | – | competition with immobilised ligand | 1 µM | remaining binding | 95% |
| O=C1NC(=O)c2cc(Nc3ccc(F)cc3)c(Nc3ccc(F)cc3)cc21 | TEC | cell-free assay | – | – | 0.5 µM | remaining signal | 102% |
| CN(C)C(=O)Cn1cc(-c2nc(C3(c4ccc(-c5cnc(N)nc5)cc4)CC3)no2)cn1 | TEC | binding | – | competition with immobilised ligand | 1 µM | remaining binding | 93% |
| CC(C)[C@H](NC(=O)c1cc(-c2cnn3cc(-c4ccc(OCCN5CCCCC5)cc4)cnc23)cs1)C(F)(F)F | TEC | enzyme activity | inhibitor | radiometric | 15 nM | inhibition | 0% |
